Experimental findings from ChEMBL document CHEMBL5136969, “A niclosamide-tobramycin hybrid adjuvant potentiates cefiderocol against P. aeruginosa” (2021) are described below.

Structures are written as SMILES. In brackets after ≈: the same amount, converted by molar mass. Activity calls are given as the source filed them.

The MIC is the lowest concentration that inhibits growth of the organism.

Experiment [1] relates to Pseudomonas aeruginosa. As to the kind of experiment: Potentiation of ciprofloxacin-induced antibiotic activity against Pseudomonas aeruginosa PAO1 assessed as MIC fold reduction at 8 ug/ml after 18 hrs by microbroth dilution method. The note with it: dose 8 µg/ml. The class given is functional. In a few lines: (§1)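 Adjuvant held at a fixed 8 μg/mL while the antibiotic was 2-fold serially diluted in Mueller-Hinton broth (MHB), per CLSI microbroth dilution. Overnight cultures were adjusted in saline to 0.5 McFarland, then diluted 1:50 in MHB to about 5 × 10^5 CFU/mL final, and incubated 18 h at 37 °C. MIC was the lowest concentration with no visible turbidity, confirmed at 590 nm. Fold potentiation = MIC alone / MIC with adjuvant.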
For orientation: Dilution methods test growth across graded concentrations, often in twofold steps.

Experiment [2] deals with Pseudomonas aeruginosa. The experiment is described as follows: Potentiation of tobramycin-induced antibiotic activity against Pseudomonas aeruginosa PAO1 assessed as MIC fold reduction at 8 ug/ml after 18 hrs by microbroth dilution method. The note with it: dose 8 µg/ml. The class given is functional.
Experiment [3] deals with Acinetobacter baumannii. As to the kind of experiment: Potentiation of cefotaxime-induced antibiotic activity against Acinetobacter baumannii ATCC 17978 assessed as MIC fold reduction at 8 ug/ml after 18 hrs by microbroth dilution method. The class given is functional. The settings on record: dose 8 µg/ml. In a few lines: (§2)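 Initial screen in MHB using a fixed 8 μg mL−1 of adjuvant combined with each antibiotic under 2-fold dilution. Broth microdilution used about 5 × 10^5 CFU/mL at 37 °C for 18 h, with visible turbidity read and confirmed at 590 nm. Fold-potentiation = antibiotic MIC alone ÷ antibiotic MIC with adjuvant.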

Experiment [4] has as its system Pseudomonas aeruginosa. The experiment is described as follows: Potentiation of ceftazidime-induced antibiotic activity against Pseudomonas aeruginosa PAO1 assessed as MIC fold reduction at 8 ug/ml after 18 hrs by microbroth dilution method. The class given is functional. The note with it: dose 8 µg/ml. In short, it runs like this:
as §1

For experiment [5], the system named is Escherichia coli. The experiment is described as follows: Potentiation of cefiderocol-induced antibiotic activity against Escherichia coli ATCC 25922 assessed as MIC fold reduction at 8 ug/ml after 18 hrs by microbroth dilution method. The class given is functional. The note with it: dose 8 µg/ml. In a few lines:
as §2

Experiment [6] relates to Acinetobacter baumannii. The experiment is described as follows: Potentiation of aztreonam-induced antibiotic activity against Acinetobacter baumannii ATCC 17978 assessed as MIC fold reduction at 8 ug/ml after 18 hrs by microbroth dilution method. The class given is functional. The settings on record: dose 8 µg/ml. In short, it runs like this: as §2
Experiment [7] concerns Escherichia coli. As to the kind of experiment: Potentiation of chloamphenicol-induced antibiotic activity against Escherichia coli ATCC 25922 assessed as MIC fold reduction at 8 ug/ml after 18 hrs by microbroth dilution method. The class given is functional. The settings on record: dose 8 µg/ml. In short, it runs like this:
as §1

The test system of experiment [8] is Acinetobacter baumannii. The experiment is described as follows: Antibacterial activity against Acinetobacter baumannii ATCC 17978 assessed as reduction in bacterial growth after 18 hrs by microbroth dilution method. It is filed as functional. In a few lines: (§3)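 CLSI microbroth dilution in MHB. Overnight cultures were adjusted to 0.5 McFarland in saline, diluted 1:50, and inoculated at about 5 × 10^5 CFU/mL. Agents were 2-fold serially diluted and incubated 18 h at 37 °C. MIC is the lowest concentration without visible turbidity, confirmed by absorbance at 590 nm. Medium with and without cells served as controls.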

Experiment [9] deals with Staphylococcus epidermidis. As to the kind of experiment: Antibacterial activity against methicillin-resistant Staphylococcus epidermidis 61589 assessed as reduction in bacterial growth after 18 hrs by microbroth dilution method. It is filed as functional. In a few lines:
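Broth microdilution per CLSI in Mueller-Hinton broth (MHB). Overnight cultures were adjusted to 0.5 McFarland in saline, diluted 1:50 in MHB, and added at about 5 × 10^5 CFU/mL final to equal volumes of 2-fold serial dilutions of agent. Incubation was 18 h at 37 °C. MIC was the lowest concentration with no visible turbidity, confirmed by absorbance at 590 nm.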

For experiment [10], the system named is Pseudomonas aeruginosa. The experiment is described as follows: Potentiation of ceftolozane-induced antibiotic activity against […] Pseudomonas aeruginosa PAO1 assessed as MIC fold reduction at 8 ug/ml after 18 hrs by microbroth dilution method. The class given is functional, organism-based. The settings on record: dose 8.0 µg/ml. In a few lines:
as §1

In experiment [11] the test system is Pseudomonas aeruginosa. The experiment is described as follows: Potentiation of cefiderocol-induced antibiotic activity against MDR clinical isolate Pseudomonas aeruginosa PA259 assessed as MIC fold reduction at 8 ug/ml after 18 hrs by microbroth dilution method. It is filed as functional, organism-based. The note with it: dose 8.0 µg/ml. In a few lines: as §2

Experiment [12] concerns Pseudomonas aeruginosa. The experiment is described as follows: Antibacterial activity against MDR clinical isolate Pseudomonas aeruginosa PA101885 assessed as reduction in bacterial growth after 18 hrs by microbroth dilution method. It is filed as functional. In a few lines: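 CLSI broth microdilution. Overnight cultures were adjusted in saline to 0.5 McFarland, diluted 1:50 in Mueller-Hinton broth (MHB), and inoculated at about 5 × 10^5 CFU/mL. Agents were 2-fold serially diluted in MHB, mixed 1:1 with inoculum, and held at 37 °C for 18 h. MIC was the lowest concentration with no visible turbidity, confirmed at 590 nm.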

The test system of experiment [13] is Pseudomonas aeruginosa. As to the kind of experiment: Antibacterial activity against MDR clinical isolate Pseudomonas aeruginosa PA260 assessed as reduction in bacterial growth after 18 hrs in presence of cefiderocol by microbroth dilution method. The class given is functional. In short, it runs like this:
(§4)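 Checkerboard in MHB. Cefiderocol was 2-fold serially diluted along one axis and the adjuvant along the other. Inoculum was prepared from 0.5 McFarland saline suspensions diluted 1:50 in MHB, giving about 5 × 10^5 CFU/mL final. Plates ran 18 h at 37 °C, with turbidity confirmed at 590 nm. FIC = combination MIC ÷ MIC alone for each agent, and FIC index = sum of both. Interpretation: ≤0.5 synergy, >0.5–4 additive, >4 antagonism.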

Experiment [14] has as its system Pseudomonas aeruginosa. The experiment is described as follows: Antibacterial activity against MDR clinical isolate Pseudomonas aeruginosa PA264 assessed as reduction in bacterial growth after 18 hrs in presence of cefiderocol by microbroth dilution method. The class given is functional. In a few lines: as §4
The test system of experiment [15] is Pseudomonas aeruginosa. As to the kind of experiment: Antibacterial activity against MDR clinical isolate Pseudomonas aeruginosa PA86052 assessed as reduction in bacterial growth after 18 hrs in presence of cefiderocol by microbroth dilution method. It is filed as functional. In short, it runs like this:
as §4

Experiment [16] concerns Pseudomonas aeruginosa. As to the kind of experiment: Antibacterial activity against MDR clinical isolate Pseudomonas aeruginosa PA108590 assessed as reduction in bacterial growth after 18 hrs in presence of cefiderocol by microbroth dilution method. It is filed as functional. In a few lines:
as §4

Experiment [17] concerns Pseudomonas aeruginosa. The experiment is described as follows: Antibacterial activity against MDR clinical isolate Pseudomonas aeruginosa PA109084 assessed as reduction in bacterial growth after 18 hrs in presence of cefiderocol by microbroth dilution method. It is filed as functional. In short, it runs like this:
as §4

Experiment [18] concerns Pseudomonas aeruginosa. As to the kind of experiment: Antibacterial activity against colistin-resistant clinical isolate Pseudomonas aeruginosa PA114228 assessed as reduction in bacterial growth after 18 hrs in presence of cefiderocol by microbroth dilution method. It is filed as functional. In a few lines: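 Checkerboard in MHB (iron-replete, not iron-depleted CAMHB). Cefiderocol was 2-fold serially diluted along one axis and the adjuvant along the other. Inoculum was 0.5 McFarland diluted 1:50, about 5 × 10^5 CFU/mL final. Incubation was 18 h at 37 °C, with turbidity read visually and confirmed at 590 nm. FIC was the MIC in combination over the MIC alone for each agent, and the FIC index was their sum. Cut-offs were ≤0.5 synergy, >0.5–4 additive, >4 antagonism.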

In experiment [19] the test system is Acinetobacter baumannii. As to the kind of experiment: Antibacterial activity against Acinetobacter baumannii AB92247 assessed as reduction in bacterial growth after 18 hrs in presence of cefiderocol by microbroth dilution method. The class given is functional. In a few lines:
(§5)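 Checkerboard in Mueller-Hinton broth: cefiderocol 2-fold diluted on one axis, adjuvant 2-fold on the other. Overnight cultures were adjusted to 0.5 McFarland in saline, diluted 1:50 in MHB, and inoculated at about 5 × 10^5 CFU/mL. Incubation was 18 h at 37 °C. Turbidity was read visually and confirmed at 590 nm. FIC index = FIC of antibiotic + FIC of adjuvant; ≤0.5 synergy, >4 antagonism.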

Experiment [20] has as its system Escherichia coli. The experiment is described as follows: Antibacterial activity against Escherichia coli 107115 assessed as reduction in bacterial growth after 18 hrs by microbroth dilution method. The class given is functional. In a few lines: as §3
Experiment [21] has as its system Enterobacter cloacae. The experiment is described as follows: Antibacterial activity against Enterobacter cloacae 121187 assessed as reduction in bacterial growth after 18 hrs in presence of cefiderocol by microbroth dilution method. It is filed as functional. In a few lines:
as §5

The test system of experiment [22] is Enterobacter cloacae. The experiment is described as follows: Antibacterial activity against Enterobacter cloacae 118564 assessed as potentiation of cefiderocol antibacterial activity by measuring FIC after 18 hrs by microbroth dilution method. The class given is functional. In a few lines: as §5

As for `NC[C@H]1O[C@H](O[C@H]2[C@H](OCCCCc3cn(-c4ccc(NC(=O)c5cc(Cl)ccc5O)cc4)nn3)[C@@H](O[C@H]3O[C@H](CO)[C@@H](O)[C@H](N)[C@H]3O)[C@H](N)C[C@@H]2N)[C@H](N)C[C@@H]1O`, the “fold change (FC)” value with Pseudomonas aeruginosa [1], with Pseudomonas aeruginosa [2], with Acinetobacter baumannii [3], with Pseudomonas aeruginosa [4], in the experiment on Escherichia coli [5] and in the experiment with Acinetobacter baumannii [6] was 4 each time. The “fold change (FC)” value in the experiment with Escherichia coli [7] is 4. Moreover, the MIC in the experiment with Acinetobacter baumannii [8] is greater than 128 µg/mL; in experiment [9], 128 µg/mL (≈ 153 µM); in the experiment on Pseudomonas aeruginosa [12] it was greater than 128 µg/mL; in the experiment on Pseudomonas aeruginosa [13], 0.125 µg/mL; in the experiment with Pseudomonas aeruginosa [14] it was 0.125 µg/mL; in the experiment on Pseudomonas aeruginosa [15], 0.25 µg/mL. For the same molecule, the MIC is 4 µg/mL with Pseudomonas aeruginosa [16]; 0.5 µg/mL in the experiment on Pseudomonas aeruginosa [17]; 16 µg/mL in the experiment with Pseudomonas aeruginosa [18]; 8 µg/mL in the experiment on Acinetobacter baumannii [19]; greater than 128 µg/mL in the experiment on Escherichia coli [20]; 0.25 µg/mL in the experiment with Enterobacter cloacae [21]. Further, the result in the experiment on Pseudomonas aeruginosa [10] and in the experiment with Pseudomonas aeruginosa [11] was Active. The FIC in the experiment on Enterobacter cloacae [22] is given as 1.
